ChEMBL document CHEMBL4680104, “Structure-Based Optimization of Small-Molecule Inhibitors for the β-Catenin/B-Cell Lymphoma 9 Protein-Protein Interaction” (J Med Chem, 2018)
Active and inactive are the calls of the source. No cut-off for these calls is given here.

Tests used:
[1] = Inhibition of protein interaction between C-terminal 6x-histidine tagged full-length beta-catenin (1 to 781 residues) (unknown origin)/N-terminal biotinylated human E-cadherin (824 to 877 residues) incubated for 1 hr by Alpha-screen competitive inhibition assay
Outline: (§1)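 Full-length β-catenin (residues 1–781) with a C-terminal His6 tag was expressed in E. coli BL21(DE3) after IPTG induction at 20 °C. It was purified by Ni-NTA, anion-exchange and size-exclusion chromatography. For the assay, 40 nM β-catenin was preincubated for 30 min at 4 °C with 5 nM biotinylated BCL9 or 10 nM biotinylated E-cadherin. Inhibitor was then added for 1 h at 4 °C, followed by 10 μg/mL donor and acceptor beads for 1 h at 4 °C. IC50 was obtained by nonlinear fit and converted to Ki by the Nikolovska-Coleska method. Triplicate, mean ± SD.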

HCT-116 = assay: Cytotoxicity in human HCT-116 cells assessed as reduction in cell viability incubated for 72 hrs by MTS assay; format: functional, cell-based; details: HCT-116, 72 h
Outline: (§2)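 Cells seeded at 5 × 10^3 cells/well, kept overnight at 37 °C, then exposed to inhibitors at various concentrations for 72 h. Viability read with a freshly mixed PMS (0.92 mg/mL) : MTS (2 mg/mL) reagent at 1:19, incubated 3 h at 37 °C, A490 measured. […] Triplicate; mean ± SD.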

[2] = target: T1, beta-catenin-B-cell lymphoma 9 protein complex (Homo sapiens) (UniProt P35222+O00512); assay: Inhibition of protein interaction between beta-catenin (unknown origin)/BCL9 in HEK293 cells transfected with beta-catenin assessed as reduction in Wnt/beta-catenin transactivation incubated for 24 hrs by Wnt-responsive FOP-Flash luciferase reporter assay; format: cell-based
Outline: (§3)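 HEK293 cells were cotransfected using FuGENE6 with 45 ng TOPFlash or FOPFlash reporter, 135 ng pcDNA3.1-β-catenin and 20 ng pCMV-RL normalization reporter. After 24 h in DMEM with 10% FBS at 37 °C, inhibitors or DMSO were added for 24 h. Reporter activity was read with a dual luciferase system, normalized, and compared with DMSO-treated cells. Triplicate.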

SW480 [3] = assay: Cytotoxicity in human SW480 cells assessed as reduction in cell viability incubated for 72 hrs by MTS assay; format: functional, cell-based; details: SW480, 72 h; outline: as §2
[4] = target: T2, beta-catenin-B-cell lymphoma 9 protein complex (Homo sapiens, UniProt P35222); assay: Inhibition of protein interaction between beta-catenin (unknown origin)/BCL9 in HEK293 cells transfected with beta-catenin assessed as reduction in Wnt/beta-catenin transactivation incubated for 24 hrs by Wnt-responsive TOP-Flash luciferase reporter assay; format: cell-based; outline: as §3
T2 sequence (P35222 whole entry): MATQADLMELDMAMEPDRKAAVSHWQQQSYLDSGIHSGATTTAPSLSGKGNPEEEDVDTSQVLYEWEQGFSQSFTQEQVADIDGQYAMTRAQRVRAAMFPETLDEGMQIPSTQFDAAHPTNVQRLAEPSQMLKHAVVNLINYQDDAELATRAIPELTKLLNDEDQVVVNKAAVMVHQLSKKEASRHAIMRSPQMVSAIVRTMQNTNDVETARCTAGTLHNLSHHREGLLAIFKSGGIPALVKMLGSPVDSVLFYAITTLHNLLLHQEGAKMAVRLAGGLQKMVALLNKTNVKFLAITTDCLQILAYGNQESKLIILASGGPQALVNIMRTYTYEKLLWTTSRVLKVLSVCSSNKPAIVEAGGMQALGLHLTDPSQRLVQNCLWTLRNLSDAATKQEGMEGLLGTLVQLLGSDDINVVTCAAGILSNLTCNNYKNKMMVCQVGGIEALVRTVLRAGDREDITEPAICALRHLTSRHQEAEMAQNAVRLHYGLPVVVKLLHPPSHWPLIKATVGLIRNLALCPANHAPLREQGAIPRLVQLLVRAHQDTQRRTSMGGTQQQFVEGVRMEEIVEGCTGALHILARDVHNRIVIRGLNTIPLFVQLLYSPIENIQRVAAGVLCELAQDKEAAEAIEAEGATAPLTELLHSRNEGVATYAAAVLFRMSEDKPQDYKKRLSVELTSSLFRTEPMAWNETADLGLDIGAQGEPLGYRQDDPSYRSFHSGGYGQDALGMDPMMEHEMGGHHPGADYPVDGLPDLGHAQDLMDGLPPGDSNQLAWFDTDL
T2 sequence (O00512 whole entry): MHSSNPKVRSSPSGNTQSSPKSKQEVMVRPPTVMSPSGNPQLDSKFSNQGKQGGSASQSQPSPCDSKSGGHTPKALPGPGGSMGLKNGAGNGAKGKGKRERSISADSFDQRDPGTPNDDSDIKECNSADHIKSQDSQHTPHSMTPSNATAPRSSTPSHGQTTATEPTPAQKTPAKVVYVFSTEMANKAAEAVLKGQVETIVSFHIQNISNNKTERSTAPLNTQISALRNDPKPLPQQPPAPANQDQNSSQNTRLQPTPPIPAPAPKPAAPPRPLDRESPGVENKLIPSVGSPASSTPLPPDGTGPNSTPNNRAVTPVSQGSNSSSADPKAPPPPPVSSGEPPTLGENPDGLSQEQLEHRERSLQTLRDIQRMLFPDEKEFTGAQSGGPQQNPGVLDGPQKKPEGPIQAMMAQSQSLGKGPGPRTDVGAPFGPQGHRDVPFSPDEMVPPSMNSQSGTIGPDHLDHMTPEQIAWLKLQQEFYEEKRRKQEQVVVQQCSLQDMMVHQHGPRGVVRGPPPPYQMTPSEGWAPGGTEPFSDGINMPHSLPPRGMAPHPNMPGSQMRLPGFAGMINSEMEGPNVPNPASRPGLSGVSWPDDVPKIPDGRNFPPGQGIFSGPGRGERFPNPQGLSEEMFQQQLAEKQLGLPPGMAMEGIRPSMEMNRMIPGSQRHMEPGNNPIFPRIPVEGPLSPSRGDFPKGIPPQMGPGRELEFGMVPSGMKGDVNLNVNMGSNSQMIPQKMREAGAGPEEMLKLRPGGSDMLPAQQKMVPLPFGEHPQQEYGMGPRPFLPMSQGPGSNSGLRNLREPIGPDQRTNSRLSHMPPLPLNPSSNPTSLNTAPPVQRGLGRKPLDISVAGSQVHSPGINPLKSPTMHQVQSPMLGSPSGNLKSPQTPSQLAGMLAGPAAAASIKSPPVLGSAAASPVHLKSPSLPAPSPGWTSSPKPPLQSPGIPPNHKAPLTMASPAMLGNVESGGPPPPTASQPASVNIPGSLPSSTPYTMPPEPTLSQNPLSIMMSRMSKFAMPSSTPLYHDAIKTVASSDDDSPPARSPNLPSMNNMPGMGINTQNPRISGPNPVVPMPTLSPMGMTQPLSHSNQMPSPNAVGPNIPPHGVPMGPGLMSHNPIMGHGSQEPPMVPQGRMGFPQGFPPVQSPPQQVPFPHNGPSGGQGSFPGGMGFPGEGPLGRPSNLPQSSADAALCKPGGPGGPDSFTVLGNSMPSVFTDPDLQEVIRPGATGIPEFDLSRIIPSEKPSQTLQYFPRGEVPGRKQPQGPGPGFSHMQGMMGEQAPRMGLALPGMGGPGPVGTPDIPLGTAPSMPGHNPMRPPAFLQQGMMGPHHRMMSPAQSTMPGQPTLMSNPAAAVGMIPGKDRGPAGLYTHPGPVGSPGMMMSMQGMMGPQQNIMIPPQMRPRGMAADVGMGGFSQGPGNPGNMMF

A549 = assay: Cytotoxicity in human A549 cells assessed as reduction in cell viability incubated for 72 hrs by MTS assay; format: functional, cell-based; details: A549, 72 h; outline: as §2
SW480 [5] = assay: Cytotoxic activity in human SW480 cells at 800 uM incubated for 4 hrs by LDH release assay; format: cell-based; details: sw480, 4 h
Outline: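 SW480 cells were seeded at 2 × 10^4 cells/well and kept overnight at 37 °C. They were then exposed to a range of inhibitor concentrations for 4 h. LDH in the culture supernatant was measured with a diagnostic kit by absorbance at 490 nm. Percent cytotoxicity was calculated from experimental release against maximum release, with background subtracted. Run in triplicate.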

[6] = target: T2, beta-catenin-B-cell lymphoma 9 protein complex; assay: Inhibition of protein interaction between beta-catenin (unknown origin)/BCL9 in human SW480 cells transfected with beta-catenin assessed as reduction in Wnt/beta-catenin transactivation incubated for 24 hrs by Wnt-responsive TOP-Flash luciferase reporter assay; format: cell-based
[7] = target: T1, beta-catenin-B-cell lymphoma 9 protein complex (Homo sapiens); assay: Inhibition of protein interaction between beta-catenin (unknown origin)/BCL9 in human HEK293 cells transfected with beta-catenin assessed as reduction in Wnt/beta-catenin transactivation incubated for 24 hrs by Wnt-responsive FOP-Flash luciferase reporter assay
[8] = target: T2, beta-catenin-B-cell lymphoma 9 protein complex; assay: Inhibition of protein interaction between C-terminal 6x-histidine tagged full-length beta-catenin (1 to 781 residues) (unknown origin)/N-terminal biotinylated human BCL9 ( 350 to 375 residues) incubated for 1 hr by Alpha-screen competitive inhibition assay; format: protein-complex assay; outline: as §1

Ki [1] | inhibition [2] | IC50 [4] | IC50 [6] | inhibition [7] | Ki [8] | Structure (SMILES) | IC50 (HCT-116) | IC50 (SW480 [3]) | IC50 (A549) | Activity (SW480 [5])
> 915 µM | inactive | 50 µM | 43 µM | inactive |  | Cl.Cl.O=C(Nc1ccc(O[C@@H]2CCNC2)c(-c2cccc(-c3nn[nH]n3)c2)c1)c1ccc(O[C@H]2CCNC2)c(-c2ccc3ccsc3c2)c1 | 240 µM | 150 µM | 430 µM | Non-Toxic
 |  |  | 368 µM |  | 5.4 µM | Cl.Cl.O=C(O)c1cccc(-c2cc(NC(=O)c3ccc(O[C@H]4CCNC4)c(-c4ccc(F)c(F)c4)c3)ccc2O[C@H]2CCNC2)c1 | > 400 µM | > 400 µM |  | Non-Toxic
 |  |  |  |  | 5.2 µM | CC(=O)Nc1cccc(-c2cc(NC(=O)c3ccc(O[C@H]4CCNC4)c(-c4ccc(F)c(F)c4)c3)ccc2O[C@H]2CCNC2)c1.Cl.Cl |  | 160 µM |  | Non-Toxic
 |  | > 200 µM | > 200 µM |  | 5.6 µM | Cl.Cl.NS(=O)(=O)c1ccc(-c2cc(NC(=O)c3ccc(O[C@H]4CCNC4)c(-c4ccc(F)c(F)c4)c3)ccc2O[C@H]2CCNC2)cc1 |  | 220 µM |  | Non-Toxic
